Laboratory results published in ChEMBL document CHEMBL1150387, “Development and experimental validation of a docking strategy for the generation of kinase-targeted libraries” (J Med Chem, 2008).

How the values were obtained:
[1] = Inhibition of IRK at 10 uM by HTRF assay relative to control
Summary of the method: (§1)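 HTRF kinase assay, one panel of kinases. Inhibitor stock 50 µM in 100% DMSO; tested at 10 µM. ATP and substrate at final levels near Km. Final buffer: 50 mM Hepes/NaOH pH 7.4, 40 µM Na3VO4, 0.005% Tween-20, 1 mM DTT, MnCl2 or MgCl2 at kinase-dependent levels. Started by adding ATP/substrate. Reaction run at room temperature, time varied by kinase. Detection mix in 50 mM Hepes pH 7.4, 0.1% BSA, 150 mM KF, incubated ≥1 h at room temperature. Activity expressed as % of uninhibited control; n=2.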

[2] = target: Mitogen-activated protein kinase 1 (Homo sapiens) (UniProt P28482); assay: Inhibition of ERK2 at 10 uM by HTRF assay relative to control; summary of the method: as §1
[3] = target: Protein kinase C gamma type (Homo sapiens) (UniProt P05129); assay: Inhibition of PKCgamma at 10 uM by HTRF assay relative to control; summary of the method: as §1
[4] = target: Platelet-derived growth factor receptor beta (Homo sapiens) (UniProt P09619); assay: Inhibition of PDGFRbeta at 10 uM by HTRF assay relative to control; summary of the method: as §1
[5] = target: Ribosomal protein S6 kinase beta-1 (Homo sapiens) (UniProt P23443); assay: Inhibition of p70S6K at 10 uM by HTRF assay relative to control; summary of the method: as §1
[6] = Inhibition of PKA at 10 uM by HTRF assay relative to control; summary of the method: as §1
[7] = target: Calcium/calmodulin-dependent protein kinase type II subunit alpha (Homo sapiens) (UniProt Q9UQM7); assay: Inhibition of CaMK2alpha at 10 uM by HTRF assay relative to control; summary of the method: as §1
[8] = target: Tyrosine-protein kinase Lck (Homo sapiens) (UniProt P06239); assay: Inhibition of Lck at 10 uM by HTRF assay relative to control; summary of the method: as §1
[9] = target: Ribosomal protein S6 kinase alpha-3 (Homo sapiens) (UniProt P51812); assay: Inhibition of RSK2 at 10 uM by HTRF assay relative to control; summary of the method: as §1
[10] = target: Protein-tyrosine kinase 6 (Homo sapiens) (UniProt Q13882); assay: Inhibition of Brk at 10 uM by HTRF assay relative to control; summary of the method: as §1
[11] = target: T1, Ephrin type-B receptor 4 (Homo sapiens) (UniProt P54760); assay: Inhibition of EphB4 at 10 uM by HTRF assay relative to control; summary of the method: as §1
T1 sequence (whole entry): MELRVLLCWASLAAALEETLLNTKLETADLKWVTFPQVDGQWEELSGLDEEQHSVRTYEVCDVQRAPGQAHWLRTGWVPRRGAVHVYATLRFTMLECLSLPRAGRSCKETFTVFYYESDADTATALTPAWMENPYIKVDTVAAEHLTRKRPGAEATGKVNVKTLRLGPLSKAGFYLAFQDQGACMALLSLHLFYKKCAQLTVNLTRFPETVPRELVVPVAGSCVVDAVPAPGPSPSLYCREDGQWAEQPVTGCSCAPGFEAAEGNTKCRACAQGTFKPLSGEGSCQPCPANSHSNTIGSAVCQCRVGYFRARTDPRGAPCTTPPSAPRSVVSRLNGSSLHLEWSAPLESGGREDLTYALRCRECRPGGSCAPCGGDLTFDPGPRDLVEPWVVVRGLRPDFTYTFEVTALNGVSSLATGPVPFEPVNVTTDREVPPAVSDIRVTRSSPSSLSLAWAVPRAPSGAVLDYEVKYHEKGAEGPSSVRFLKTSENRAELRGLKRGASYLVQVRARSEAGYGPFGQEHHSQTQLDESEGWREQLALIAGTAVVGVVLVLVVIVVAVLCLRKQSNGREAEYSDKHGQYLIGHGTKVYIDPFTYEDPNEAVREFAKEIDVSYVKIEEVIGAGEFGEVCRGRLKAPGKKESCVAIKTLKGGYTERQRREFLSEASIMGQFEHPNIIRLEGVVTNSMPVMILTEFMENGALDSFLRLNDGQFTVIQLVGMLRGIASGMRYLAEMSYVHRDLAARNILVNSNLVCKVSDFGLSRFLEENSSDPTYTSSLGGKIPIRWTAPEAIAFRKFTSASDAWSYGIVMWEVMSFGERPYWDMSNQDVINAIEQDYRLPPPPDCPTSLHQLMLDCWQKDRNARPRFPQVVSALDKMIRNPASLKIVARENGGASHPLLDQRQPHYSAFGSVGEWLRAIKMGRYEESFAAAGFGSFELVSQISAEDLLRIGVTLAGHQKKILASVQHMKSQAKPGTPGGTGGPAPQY

[12] = target: Receptor-type tyrosine-protein kinase FLT3 (Homo sapiens) (UniProt P36888); assay: Inhibition of FLT3 at 10 uM by HTRF assay relative to control; summary of the method: as §1
[13] = target: T2, Inhibitor of nuclear factor kappa-B kinase subunit beta (Homo sapiens) (UniProt O14920); assay: Inhibition of IKK-beta at 10 uM by HTRF assay relative to control; summary of the method: as §1
T2 sequence (whole entry): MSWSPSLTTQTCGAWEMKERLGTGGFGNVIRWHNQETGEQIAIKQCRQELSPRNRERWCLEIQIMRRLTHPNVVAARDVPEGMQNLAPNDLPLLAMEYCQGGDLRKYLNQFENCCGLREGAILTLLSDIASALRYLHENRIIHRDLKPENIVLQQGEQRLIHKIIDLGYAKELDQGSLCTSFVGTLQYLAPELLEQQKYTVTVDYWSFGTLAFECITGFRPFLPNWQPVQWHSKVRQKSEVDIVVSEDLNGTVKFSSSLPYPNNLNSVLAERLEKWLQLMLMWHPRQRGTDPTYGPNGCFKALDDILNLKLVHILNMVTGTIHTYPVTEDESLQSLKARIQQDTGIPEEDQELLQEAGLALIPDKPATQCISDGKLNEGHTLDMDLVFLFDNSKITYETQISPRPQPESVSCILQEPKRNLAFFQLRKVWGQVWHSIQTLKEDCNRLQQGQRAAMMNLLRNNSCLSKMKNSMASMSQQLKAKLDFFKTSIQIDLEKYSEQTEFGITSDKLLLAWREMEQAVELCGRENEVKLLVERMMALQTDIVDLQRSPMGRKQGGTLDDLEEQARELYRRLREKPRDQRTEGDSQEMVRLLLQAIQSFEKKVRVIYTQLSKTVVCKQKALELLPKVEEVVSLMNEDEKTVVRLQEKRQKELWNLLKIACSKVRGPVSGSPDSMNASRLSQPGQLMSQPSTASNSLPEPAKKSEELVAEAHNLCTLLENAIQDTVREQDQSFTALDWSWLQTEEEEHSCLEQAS

[14] = target: Protein kinase C alpha type (Homo sapiens) (UniProt P17252); assay: Inhibition of PKCalpha at 10 uM by HTRF assay relative to control; summary of the method: as §1
[15] = target: 3-phosphoinositide-dependent protein kinase 1 (Homo sapiens) (UniProt O15530); assay: Inhibition of PDK1 at 10 uM by HTRF assay relative to control
[16] = target: Fibroblast growth factor receptor 1 (Homo sapiens) (UniProt P11362); assay: Inhibition of FGFR1 at 10 uM by HTRF assay relative to control; summary of the method: as §1
Chain of Fibroblast growth factor receptor 1 (Homo sapiens) (P11362 22-822 limits assumed): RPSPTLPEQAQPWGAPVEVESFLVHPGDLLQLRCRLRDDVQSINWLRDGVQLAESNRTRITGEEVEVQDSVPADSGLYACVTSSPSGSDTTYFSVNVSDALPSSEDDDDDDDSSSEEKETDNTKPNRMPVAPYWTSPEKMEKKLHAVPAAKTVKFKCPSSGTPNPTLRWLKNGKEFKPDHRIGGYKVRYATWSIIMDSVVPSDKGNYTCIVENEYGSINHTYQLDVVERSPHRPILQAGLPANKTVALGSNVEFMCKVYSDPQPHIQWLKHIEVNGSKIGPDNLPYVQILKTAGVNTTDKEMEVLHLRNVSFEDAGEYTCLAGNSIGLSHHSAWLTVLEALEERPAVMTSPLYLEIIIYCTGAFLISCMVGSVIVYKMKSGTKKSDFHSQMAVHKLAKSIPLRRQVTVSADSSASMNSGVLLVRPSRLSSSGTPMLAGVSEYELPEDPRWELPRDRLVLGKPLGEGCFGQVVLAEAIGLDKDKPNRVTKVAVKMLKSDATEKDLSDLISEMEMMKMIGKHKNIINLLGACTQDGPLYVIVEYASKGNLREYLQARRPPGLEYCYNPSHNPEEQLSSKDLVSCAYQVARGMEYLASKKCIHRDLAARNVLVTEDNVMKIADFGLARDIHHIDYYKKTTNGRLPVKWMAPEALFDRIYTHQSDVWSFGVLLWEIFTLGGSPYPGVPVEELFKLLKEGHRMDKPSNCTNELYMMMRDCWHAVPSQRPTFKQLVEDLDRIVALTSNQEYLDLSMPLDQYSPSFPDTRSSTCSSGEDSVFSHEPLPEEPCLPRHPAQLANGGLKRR

Chain of Ribosomal protein S6 kinase alpha-3 (Homo sapiens) (P51812 whole entry): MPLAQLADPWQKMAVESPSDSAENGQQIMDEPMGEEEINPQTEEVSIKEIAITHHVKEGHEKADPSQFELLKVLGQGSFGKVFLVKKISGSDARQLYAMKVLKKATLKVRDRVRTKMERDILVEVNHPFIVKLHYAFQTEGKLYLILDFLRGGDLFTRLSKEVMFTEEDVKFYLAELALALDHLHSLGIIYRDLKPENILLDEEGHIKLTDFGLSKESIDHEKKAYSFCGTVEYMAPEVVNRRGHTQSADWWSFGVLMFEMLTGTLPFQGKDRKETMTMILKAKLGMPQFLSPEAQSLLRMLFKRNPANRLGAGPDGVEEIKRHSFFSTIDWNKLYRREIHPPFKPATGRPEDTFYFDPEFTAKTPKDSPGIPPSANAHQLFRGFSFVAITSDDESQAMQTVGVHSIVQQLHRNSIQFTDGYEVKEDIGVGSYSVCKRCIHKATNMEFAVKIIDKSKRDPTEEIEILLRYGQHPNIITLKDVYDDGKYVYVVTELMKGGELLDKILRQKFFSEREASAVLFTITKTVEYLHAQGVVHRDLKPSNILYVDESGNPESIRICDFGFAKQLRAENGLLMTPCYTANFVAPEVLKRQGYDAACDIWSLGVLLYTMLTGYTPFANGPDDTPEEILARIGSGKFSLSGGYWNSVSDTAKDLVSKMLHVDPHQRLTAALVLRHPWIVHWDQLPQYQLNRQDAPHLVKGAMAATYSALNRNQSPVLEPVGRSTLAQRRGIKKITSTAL
Chain of Platelet-derived growth factor receptor beta (Homo sapiens) (P09619 whole entry): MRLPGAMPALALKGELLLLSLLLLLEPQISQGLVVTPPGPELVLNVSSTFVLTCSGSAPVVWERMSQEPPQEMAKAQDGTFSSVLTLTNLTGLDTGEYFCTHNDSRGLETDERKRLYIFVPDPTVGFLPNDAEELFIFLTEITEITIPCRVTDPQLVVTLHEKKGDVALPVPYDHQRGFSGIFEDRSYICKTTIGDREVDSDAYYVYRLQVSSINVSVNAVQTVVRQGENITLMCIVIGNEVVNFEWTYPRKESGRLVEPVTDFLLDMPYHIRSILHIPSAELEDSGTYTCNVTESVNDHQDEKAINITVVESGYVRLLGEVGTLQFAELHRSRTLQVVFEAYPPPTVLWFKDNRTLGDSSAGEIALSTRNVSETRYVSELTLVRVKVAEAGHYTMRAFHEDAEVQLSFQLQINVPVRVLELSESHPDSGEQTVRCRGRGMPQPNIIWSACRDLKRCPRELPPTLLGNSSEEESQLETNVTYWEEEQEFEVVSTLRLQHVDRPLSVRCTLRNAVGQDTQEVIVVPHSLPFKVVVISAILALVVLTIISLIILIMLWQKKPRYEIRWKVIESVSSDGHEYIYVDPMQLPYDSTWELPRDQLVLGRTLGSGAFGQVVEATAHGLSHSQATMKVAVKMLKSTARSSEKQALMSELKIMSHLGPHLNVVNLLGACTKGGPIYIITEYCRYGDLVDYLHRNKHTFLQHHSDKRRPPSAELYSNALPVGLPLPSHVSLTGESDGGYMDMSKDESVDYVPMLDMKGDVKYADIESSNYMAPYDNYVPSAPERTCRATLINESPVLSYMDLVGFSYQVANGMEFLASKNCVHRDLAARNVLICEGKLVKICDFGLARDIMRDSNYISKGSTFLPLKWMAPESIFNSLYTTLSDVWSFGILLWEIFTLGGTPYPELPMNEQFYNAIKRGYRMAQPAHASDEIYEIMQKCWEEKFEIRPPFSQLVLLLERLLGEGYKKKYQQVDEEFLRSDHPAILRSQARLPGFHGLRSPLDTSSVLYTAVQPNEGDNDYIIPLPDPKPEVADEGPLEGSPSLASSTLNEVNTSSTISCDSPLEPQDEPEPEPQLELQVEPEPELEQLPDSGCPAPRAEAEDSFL
Chain of Tyrosine-protein kinase Lck (Homo sapiens) (P06239 2-509 limits assumed): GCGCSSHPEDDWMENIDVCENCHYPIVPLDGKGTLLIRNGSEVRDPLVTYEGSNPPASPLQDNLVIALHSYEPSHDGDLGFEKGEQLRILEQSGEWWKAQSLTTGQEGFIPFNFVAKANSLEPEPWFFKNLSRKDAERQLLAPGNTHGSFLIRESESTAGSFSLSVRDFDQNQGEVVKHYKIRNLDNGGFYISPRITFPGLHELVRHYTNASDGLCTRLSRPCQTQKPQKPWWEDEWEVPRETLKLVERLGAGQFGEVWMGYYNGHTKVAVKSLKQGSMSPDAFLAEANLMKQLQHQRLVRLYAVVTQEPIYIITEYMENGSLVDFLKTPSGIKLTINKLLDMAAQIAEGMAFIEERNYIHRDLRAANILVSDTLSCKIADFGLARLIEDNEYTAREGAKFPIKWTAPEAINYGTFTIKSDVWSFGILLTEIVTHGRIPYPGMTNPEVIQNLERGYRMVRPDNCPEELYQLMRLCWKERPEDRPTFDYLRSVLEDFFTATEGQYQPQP
Chain of Calcium/calmodulin-dependent protein kinase type II subunit alpha (Homo sapiens) (Q9UQM7 whole entry): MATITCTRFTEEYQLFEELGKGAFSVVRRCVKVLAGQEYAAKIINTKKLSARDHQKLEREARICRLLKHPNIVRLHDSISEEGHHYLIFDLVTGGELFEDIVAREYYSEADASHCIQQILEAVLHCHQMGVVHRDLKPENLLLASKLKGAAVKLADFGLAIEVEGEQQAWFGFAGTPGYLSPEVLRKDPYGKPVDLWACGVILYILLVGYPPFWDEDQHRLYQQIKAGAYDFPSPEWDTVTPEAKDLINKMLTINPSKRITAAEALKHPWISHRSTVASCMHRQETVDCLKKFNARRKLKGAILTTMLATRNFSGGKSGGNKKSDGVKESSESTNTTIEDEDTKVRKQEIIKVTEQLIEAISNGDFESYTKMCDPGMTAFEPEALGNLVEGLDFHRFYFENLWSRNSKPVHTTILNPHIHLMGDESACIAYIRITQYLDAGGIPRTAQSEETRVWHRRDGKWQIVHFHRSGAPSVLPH
Chain of 3-phosphoinositide-dependent protein kinase 1 (Homo sapiens) (O15530 whole entry, looked up): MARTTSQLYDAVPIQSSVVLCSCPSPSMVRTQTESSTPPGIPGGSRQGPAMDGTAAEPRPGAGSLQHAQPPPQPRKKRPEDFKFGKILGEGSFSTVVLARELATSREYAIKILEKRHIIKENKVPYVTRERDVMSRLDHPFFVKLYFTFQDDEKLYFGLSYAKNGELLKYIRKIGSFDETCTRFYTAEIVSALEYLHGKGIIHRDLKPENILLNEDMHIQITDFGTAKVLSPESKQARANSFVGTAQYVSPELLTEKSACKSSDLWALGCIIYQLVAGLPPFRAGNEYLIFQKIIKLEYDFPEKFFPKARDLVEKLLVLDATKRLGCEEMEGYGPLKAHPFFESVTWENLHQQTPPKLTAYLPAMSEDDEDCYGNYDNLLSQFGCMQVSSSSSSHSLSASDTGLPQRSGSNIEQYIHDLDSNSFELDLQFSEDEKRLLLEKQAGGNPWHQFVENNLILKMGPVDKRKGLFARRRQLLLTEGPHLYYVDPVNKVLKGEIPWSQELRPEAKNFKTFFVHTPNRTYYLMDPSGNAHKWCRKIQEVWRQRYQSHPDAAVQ

inhibition [1] [%]	inhibition [2] [%]	inhibition [3] [%]	inhibition [4] [%]	inhibition [5] [%]	inhibition [6] [%]	inhibition [7] [%]	inhibition [8] [%]	inhibition [9] [%]	inhibition [10] [%]	inhibition [11] [%]	inhibition [12] [%]	inhibition [13] [%]	inhibition [14] [%]	inhibition [15] [%]	inhibition [16] [%]	SMILES
0	3	10	13	3	0	0	0	0	3	4	21	3	0	0	3	Cc1cccc(N(C)c2cc(Nc3cccc(C(=O)NCc4ccc(N(C)C)cc4)c3)ncn2)c1
0	2	6	5	7	0	0	0	0	22	0	0	3	0	0	0	Cc1cc(C(=O)N2CCN(c3ncnc4c3CN(Cc3ccccc3)CC4)CC2)c(C)n1C
0	6	2	33	9	0	0	9	3	0	0	13	0	0	0	0	Cc1cccc(N(C)c2cc(Nc3cccc(C(=O)NCc4ccncc4)c3)ncn2)c1
0	0	0	7	3	0	0	0	0	22	0	0	9	3	5	0	Cc1cccc(N(C)c2cc(N3CCN(CC(=O)Nc4nc(-c5ccccc5)cs4)CC3)ncn2)c1
0	3	4	7	3	0	0	0	0	9	0	0	2	0	0	0	O=C(c1nc(SCc2ccc(Cl)cc2)n2ccccc12)N1CCN(c2ncnc3c2CN(Cc2ccccc2)CC3)CC1
0	2	5	48	18	0	0	0	0	29	0	67	0	0	1	19	Cc1cccc(N(C)c2cc(Nc3ccc(CC(=O)Nc4ccc5ncsc5c4)cc3)ncn2)c1
0	3	6	5	12	0	1	0	0	0	0	0	0	1	0	0	CN(CCc1ccccn1)C(=O)[C@@H]1CCCN1c1nccc(Nc2ccccc2)n1
0	0	5	5	12	0	0	0	0	32	0	0	7	0	0	0	Cc1cccc(N(C)c2cc(Nc3cccc(C(=O)N4CCCC5CCCCC54)c3)ncn2)c1 (centres undefined)

The next lines start with the compound.

SMILES	inhibition [1] [%]	inhibition [2] [%]	inhibition [3] [%]	inhibition [4] [%]	inhibition [5] [%]	inhibition [6] [%]	inhibition [7] [%]	inhibition [8] [%]	inhibition [9] [%]	inhibition [10] [%]	inhibition [11] [%]	inhibition [12] [%]	inhibition [13] [%]	inhibition [14] [%]	inhibition [15] [%]	inhibition [16] [%]
COc1cccc(Nc2cc(Nc3cccc(C(=O)NCCCn4ccnc4)c3)nc(N)n2)c1	0	1	0	7	14	13	0	0	0	16	0	1	4	2	1	6
COc1cccc(Nc2cc(N3CCC[C@H]3C(=O)NCCc3ccc(O)cc3)nc(N)n2)c1	0	0	5	0	7	0	0	0	0	14	0	0	4	0	0	7
COC[C@@H]1CCCN1C(=O)C1CCCN1c1cc(Nc2cccc(Br)c2)ncn1 (some centres undefined)	0	0	5	6	3	8	0	0	0	3	0	0	1	0	0	0
CC(=O)CCCCC(=O)N1CCN(c2nccc(Oc3cccc(C)c3)n2)CC1	0	0	0	4	3	0	0	0	0	3	0	0	4	0	2	11
Cc1cccc(Nc2nccc(Nc3cccc(C(=O)NCc4ccc(N(C)C)cc4)c3)n2)c1	0	0	0	24	9	0	0	0	5	33	0	54	2	3	0	20
Nc1nc(N2CCOCC2)cc(N2CCC(C(=O)NCCc3ccc(O)cc3)CC2)n1	0	11	0	0	6	0	0	0	0	0	0	0	4	0	0	15
